Source: the RNAGym collection of RNA variant scans (doi:10.1002/anie.201605470)

B1: Osa-1-4 twister ribozyme (parent)
chain: CCGCCUAACACUGCCAAUGCCGGUCCCAAGCCCGGAUAAAAGUGGAGGGGGCGG

Variants of: B1
Assay: self-cleavage, relative activity (ratio to wild type); higher = more cleavage; co-transcriptional
How it was run: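 For each read, cleavage status was taken from whether upstream sequence was present. The reads came from an Oryza sativa twister ribozyme of 54 nucleotides, whose DNA template was synthesised with 97 % wild-type base and 1 % of each other base at the 48 positions downstream of the cleavage site. The template was transcribed in vitro at 37 °C for 2 h with co-transcriptional self-cleavage, and the RNA was reverse-transcribed using a template-switching oligonucleotide, PCR-amplified and deep-sequenced. Relative activity is the fraction cleaved normalised to wild type.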
In the case of C26A G48C, the self-cleavage is reported as 0.1. In the case of C26A G48U, the self-cleavage is reported as 0.7. C25U C9A showed a self-cleavage of 0.23. For C25U C9U, the self-cleavage was 0.33. C25U C9G gave a self-cleavage of 0.18. C25U G13U gave a self-cleavage of 0.03. With C25U G13A the self-cleavage was 0.07. Work on C25U G13C yielded a self-cleavage of 0.02. In the case of C26A G30A, the self-cleavage is reported as 0.01. C26A G30U gave a self-cleavage of 0.01. Work on C26A G30C yielded a self-cleavage of 0.02. With C25U G50A the self-cleavage was 0.87. C25U G50U showed a self-cleavage of 0.52. With C25U G50C the self-cleavage was 0.23. C25G G50U showed a self-cleavage of 0.11. In the case of C25G G50C, the self-cleavage is reported as 0.09. C25G G50A gave a self-cleavage of 0.12. In the case of C25U G42A, the self-cleavage is reported as 0.22. For C25U G42U, the self-cleavage was 0.05. In the case of C25U G42C, the self-cleavage is reported as 0.11. C25G C33U showed a self-cleavage of 0.06. Variant C25G C33A has a self-cleavage of 0.03. C25G C33G gave a self-cleavage of 0.04. For C25G G51C, the self-cleavage was 0.03. With C25G G51A the self-cleavage was 0.07. C25G G51U gave a self-cleavage of 0.04. With C26A G51C the self-cleavage was 0.02. In the case of C26A G51U, the self-cleavage is reported as 0.04. C26A G51A showed a self-cleavage of 0.06. Variant C26G G22U has a self-cleavage of 0.08. In the case of C26G G22A, the self-cleavage is reported as 0.15. C26G G22C gave a self-cleavage of 0.06. C25G showed a self-cleavage of 0.12. C25U gave a self-cleavage of 0.93. In the case of C25A U37G, the self-cleavage is reported as 0.25. Work on C25A U37C yielded a self-cleavage of 0.14. With C25A U37A the self-cleavage was 0.11. Variant C26A C52G has a self-cleavage of 0.08. With C26A C52U the self-cleavage was 0.07. In the case of C26A C52A, the self-cleavage is reported as 0.08. Variant C26G G35U has a self-cleavage of 0.09. C26G G35C showed a self-cleavage of 0.07. Work on C26G G35A yielded a self-cleavage of 0.08. C25G G23U showed a self-cleavage of 0.04. C25G G23C gave a self-cleavage of 0.04. Variant C25G G23A has a self-cleavage of 0.06. With C25U G51A the self-cleavage was 0.51. With C25U G51U the self-cleavage was 0.17. With C25U G51C the self-cleavage was 0.06. C25G C32G gave a self-cleavage of 0.09. For C25G C32U, the self-cleavage was 0.04. C25G C32A gave a self-cleavage of 0.03. Variant C26G G45U has a self-cleavage of 0.02. For C26G G45A, the self-cleavage was 0.05. Variant C26G G45C has a self-cleavage of 0.03. For C26G C33A, the self-cleavage was 0.05. In the case of C26G C33G, the self-cleavage is reported as 0.04. Work on C26G C33U yielded a self-cleavage of 0.07. C25A G54U gave a self-cleavage of 0.28. For C25A G54A, the self-cleavage was 0.12. C25A G54C gave a self-cleavage of 0.08. Variant C26G G19C has a self-cleavage of 0.04. In the case of C26G G19A, the self-cleavage is reported as 0.08. C26G G19U showed a self-cleavage of 0.05. Work on C26A G19U yielded a self-cleavage of 0.03. In the case of C26A G19A, the self-cleavage is reported as 0.04. C26A G19C gave a self-cleavage of 0.02. With C25G C26U the self-cleavage was 0.07. For C25G C26G, the self-cleavage was 0.12. For C25G C26A, the self-cleavage was 0.01. For C25G U24C, the self-cleavage was 0.03. C25G U24A showed a self-cleavage of 0.03. In the case of C25G U24G, the self-cleavage is reported as 0.02. C26A C9U gave a self-cleavage of 0.03. C26A C9G showed a self-cleavage of 0.05. C26A C9A gave a self-cleavage of 0.02. Work on C25G G34C yielded a self-cleavage of 0.06. C25G G34U showed a self-cleavage of 0.07. For C25G G34A, the self-cleavage was 0.08. C25U C26G gave a self-cleavage of 0.08. C25U C26A gave a self-cleavage of 0.04. Work on C25U C26U yielded a self-cleavage of 0.21. C25G C52G gave a self-cleavage of 0.12. Work on C25G C52U yielded a self-cleavage of 0.11.
